KLK7 zymogen act = proKLK7 (human) activation, primary screen | P49862 | purified proKLK7, EDANS-DABCYL substrate fluorescence; 100% is mature enzyme control, 0% vehicle | activation, % at 7 µM | 0.9% of 370,000 active | AID 652039;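 active = activation above the mean of all tested compounds plus 3 SD, computed per campaign excluding outliers beyond control limits, cut at about 13% in these data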
Target sequence (P49862 whole entry, looked up): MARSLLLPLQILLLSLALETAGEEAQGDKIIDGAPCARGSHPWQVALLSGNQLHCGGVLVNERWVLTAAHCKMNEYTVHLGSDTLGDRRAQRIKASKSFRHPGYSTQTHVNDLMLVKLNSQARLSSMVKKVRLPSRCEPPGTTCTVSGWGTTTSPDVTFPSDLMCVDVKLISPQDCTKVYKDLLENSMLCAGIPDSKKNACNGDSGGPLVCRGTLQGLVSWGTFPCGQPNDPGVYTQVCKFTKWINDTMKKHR
MIN6 prolif = MIN6 beta-cell proliferation induction; MIN6 cells proliferation, ATPlite luminescence, 48 h; cells starved in 0.2% serum; 100% = growth in 10% serum; 0.29% of 330,000 active; AID 2380; proliferation, % at 10 µM;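 active = compounds whose signal lies at least 3.5 SD above the mean of all wells on their plate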;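 note: 0% = DMSO-treated cells in low-serum medium and 100% = 10% serum control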
T cell modulator = T cell immune modulators affecting CD8 T cell-vesicle binding. 2C CD8+ T cell-vesicle binding, flow cytometry; active compounds read low. response (vesicle binding), % at 7 µM. 0.068% of 330,000 active. AID 2052;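 active = response, share of CD8 T cells binding vesicles, and their 90th percentile fluorescence all below set limits, cut at about 80% in these data, passing the limit was not always enough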;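 note: values below 100% mean blocked vesicle binding to the CD8+ T cells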
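Also added: QL9-peptide-loaded Drosophila micro-vesicles bearing Ld, ICAM-1 and B7-1; Test system: purified 2C TCR transgenic mouse naive CD8+ T cells; Measured by: cytometric PE anti-B7-1 and Alexa647 anti-CD8 signals after 1% paraformaldehyde fixation; Timing: binding step 1.5 h, 37 °C, antibody labelling 20 min, ice.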
Rce1 inh = inhibitors of yeast Ras-converting enzyme | calls only | 0.27% of 290,000 active | Q03530 | yeast membranes, quenched prenylated peptide cleavage fluorescence;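 active = fall in fluorescence gain of 50% or more versus controls, with final raw signal at or below 3038400; inconclusive = same 50% fall but final raw signal above 3038400; inactive = fall in fluorescence gain under 50%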;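 note: plate controls were neutral control wells for no effect and wells lacking membranes for full effect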
Target sequence (Q03530 whole entry, looked up): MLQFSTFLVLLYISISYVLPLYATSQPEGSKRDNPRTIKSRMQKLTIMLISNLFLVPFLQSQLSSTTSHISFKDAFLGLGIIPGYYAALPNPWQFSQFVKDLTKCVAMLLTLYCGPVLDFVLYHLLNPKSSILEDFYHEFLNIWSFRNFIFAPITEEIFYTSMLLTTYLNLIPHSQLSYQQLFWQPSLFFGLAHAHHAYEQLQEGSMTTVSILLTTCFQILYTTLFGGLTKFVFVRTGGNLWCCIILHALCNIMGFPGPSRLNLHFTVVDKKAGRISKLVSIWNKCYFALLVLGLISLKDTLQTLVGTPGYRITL
V-ATPase pHluor = alters yeast V-ATPase proton transport; S. cerevisiae, pHLuorin cytosolic pH fluorescence; response, % at 10 µM; 0.37% of 350,000 active; AID 504577; in the data active = response mostly above about 7.3%, no sharp cut-off; inactive = mostly below about 5.4%; note: actives read high
CR mimetic SO = yeast age-related superoxide inhibition as caloric restriction mimetic. S. cerevisiae aged cells, superoxide DHE fluorescence; active compounds read low. superoxide response (% of plate mean), % at 10 µM. 0.18% of 330,000 active. AID 2690;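 active = superoxide response under a set limit, about three screen SD below normal, cut at about 65% in these data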;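 note: yeast aged for seven days with compound at 30 °C before DHE staining; 100% = average MFI of all compound-treated wells on the plate with controls excluded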
proKLK7 act conf = confirmation of human kallikrein-7 zymogen activators; shares compounds with KLK7 zymogen act; purified proKLK7, EDANS-DABCYL substrate fluorescence; scaled: vehicle 0, mature enzyme 100; activation, % at 7 µM; 68% of 3,200 active;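 active = activation, as change over the incubation, above the mean of all tested compounds plus 3 SD, cut at about 13% in these data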
EDANS interfere = counter-screen for kallikrein-7 activators: EDANS-DABCYL optical interference | shares compounds with KLK7 zymogen act | EDANS-DABCYL substrate fluorescence interference, no enzyme, 4 h; solvent 0%, active enzyme control 100% | activation, % at 7 µM | 80% of 3,200 active;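 active = activation above the all-compound mean plus 3 SD, ignoring values outside control-based bounds, cut at about 4.8% in these data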;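 note: value is the 4 h activation minus the activation read at time zero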
EDANS interf = optically interferes with EDANS-DABCYL fluorescence, kallikrein-7 activator counter-screen; shares compounds with KLK7 zymogen act; EDANS-DABCYL peptide fluorescence interference, no enzyme; EC50, µM; 20% of 250 active; AID 720493;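 active = compounds that raise the fluorescence signal in this interference counterscreen, with EC50 at or below 10 µM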;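 note: intact quenched peptide substrate alone read at 355 nm excitation and 520 nm emission; signal is fluorescence gain from T0 to T4 after four hours at room temperature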
* hit, by the source's call; i = inactive; ? = inconclusive; / = no result shown; + = active, no number. This is a sample that favours compounds with a hit; in the whole collection about 1.9% have one here.

SMILES	KLK7 zymogen act	MIN6 prolif	T cell modulator	Rce1 inh	V-ATPase pHluor	CR mimetic SO	proKLK7 act conf	EDANS interfere	others
COc1ccc(OC)c(C2C(C#N)=C(N)Oc3c2c(C)nn3-c2cccc(Cl)c2)c1 (stereo unspecified)	19*	-6	416	i	-2	86	35*	33*
COc1ccc(NC(=O)C(C)N2C(=O)c3ccccc3C2=O)c(OC)c1 (stereo unspecified)	0	0	332	i	-3	92	/	/
Cc1cccn2c(=O)c3cc(C(=O)NC4CCS(=O)(=O)C4)sc3nc12 (stereo unspecified)	22*	3	584	i	3	108	53*	43*	EDANS interf=>70
CCC(=O)Nc1cccc(NC(=S)NC(=O)c2cc3ccccc3o2)c1	0	-1	198	i	-6	97	/	/
CC(C)CCNC(=O)c1cc(-c2ccco2)nc2ccccc12	13*	-1	479	i	-3	92	-32	-60
CC(C)=CCn1c2ccc(NC(=O)Nc3cccnc3)cc2c(=O)n1C	21*	/	/	/	/	/	6	9.4*
CCN(CC)S(=O)(=O)c1ccc(NC(=O)CCN2C(=O)C3CC=CCC3C2=O)cc1 (stereo unspecified)	0	3	200	/	2	79	/	/
COc1cccc(Oc2c(C)oc3c(CN4CCOCC4)c(O)ccc3c2=O)c1	31*	/	/	/	-2	/	12	23*
CC[C@H](C)[C@@H](N)C(=O)NC[C@H]1O[C@@H](n2cnc3c(=O)[nH]c(N)nc32)[C@H](O)[C@@H]1O	0	/	/	/	/	/	/	/
COc1ccccc1-c1coc2c(CN3CCN(C)CC3)c(O)ccc2c1=O	80*	-1	352	+	-2	94	73*	73*
COc1cc2c(OC)cccc2cc1C(=O)O	18*	-3	i	i	-1	103	11	8.5*
CCN(CC)C(=O)[C@H]1C[C@H](CC(=O)NC/C=C(\C)CCC=C(C)C)C(=O)N2CCc3c([nH]c4cc(-c5ccco5)ccc34)[C@]12C	19*	/	/	/	-1	100	4	12*
CCCc1cc(=O)oc2c3c(cc(OCC(=O)N[C@@H](CSC)C(=O)O)c12)OC(C)(C)CC3	32*	-4	140	i	1	102	35*	31*
C[C@@H]1ON(C)[C@H]2C[C@H]3c4cc(-c5ccccc5)ccc4CCN3C[C@@H]12	1	/	/	/	/	/	/	/
O=C1C2C(c3ccccc3)=NN(c3ccccc3)C2C(=O)N1c1ccccc1 (stereo unspecified)	14*	0	250	i	0	108	13*	18*
Oc1ccc(-c2csc(Nc3ncccn3)n2)cc1O	0	/	/	i	3	/	/	/
Cn1c(N)c(C(=O)COC(=O)CC(NC(N)=O)c2ccc(Cl)cc2)c(=O)n(C)c1=O (stereo unspecified)	-1	3	/	/	-4	/	/	/
C[C@@H]1N[C@H]2N(C1=O)c1ccccc1[C@@]21C[C@@H]2C(=O)N[C@](C)(O1)c1nc3ccccc3c(=O)n12	0	/	/	/	/	/	/	/
CCCN(C(=O)CSc1nnc2ccccn12)C1CCS(=O)(=O)C1 (stereo unspecified)	1	-2	765	/	-1	81	/	/
O=C(COC(=O)c1c[nH]c2ccccc12)Nc1cccc(F)c1	0	-3	377	/	-5	83	/	/
Cc1ccc(C=Nc2ccccc2C(N)=O)s1	17*	0	251	i	0	102	12	14*
Cc1onc(-c2ccccc2Cl)c1C(=O)Nc1ccc(-c2cn3cccnc3n2)cc1	/	-1	298	i	0	125	/	/
COC(=O)C1(C(=O)OC)C2C(=O)C3C(C21)C3(C(=O)OC(C)(C)C)C(=O)OC(C)(C)C (stereo unspecified)	-1	/	/	/	0	/	/	/
Cc1ccc(-c2cc(C(=O)NCc3ccco3)c3ccccc3n2)s1	16*	-3	178	i	-1	95	22*	65*
CCN(CC)C(=O)COc1ccc2c(c1)C(=O)CC(C)(C)O2	47*	4	391	i	-3	110	40*	71*
SMILES	KLK7 zymogen act	MIN6 prolif	T cell modulator	Rce1 inh	V-ATPase pHluor	CR mimetic SO	proKLK7 act conf	EDANS interfere	others
Cc1ccc(-c2c(NC(=O)C3CC3)nc3ncccn23)cc1	23*	/	/	/	/	/	30*	35*
CN1C(=O)c2cccc3c(S(=O)(=O)Nc4ccccc4F)ccc1c23	3	-3	397	i	-3	76	/	/
COC(=O)[C@]12C[C@H](CC(=O)NCCC(C)C)C(=O)N(Cc3ccco3)C1=C[C@H](COCc1ccccc1)O[C@@H]2C	0	/	/	/	/	/	/	/
O=C(CC1CCCC1)N1CC[C@H]2[C@H](CCCN2Cc2cc(F)cc(F)c2)C1	1	/	/	/	/	/	/	/
O=C(NCCCN1CCCC1=O)c1cc2nc(-c3ccco3)cc(C(F)(F)F)n2n1	14*	-1	307	/	-1	97	13*	2	EDANS interf=>69
Cc1ccc(/C=C2\Oc3c(ccc(O)c3CN3CCN(CCO)CC3)C2=O)cc1	96*	1	175	i	1	120	79*	73*
CN(C(=O)C1CCCO1)c1nnc(-c2ccncc2)s1 (stereo unspecified)	130*	-2	239	i	0	96	167*	167*
COc1ccc(OC)c(C2NC(=O)NC(C)=C2C(=O)OC2CCCCC2)c1 (stereo unspecified)	19*	-2	205	i	-3	99	-2	1
O=C(COC(=O)Cn1cnc2ccccc2c1=O)Nc1ccccc1OC(F)F	0	-2	645	/	-6	93	/	/
CC(=O)Nc1ccc(S(=O)(=O)C(C#N)c2nc3ccccc3nc2NCCCO)cc1 (stereo unspecified)	39*	-3	270	/	-1	97	53*	69*
Nc1nccnc1C(=O)OCc1nc2sc3c(c2c(=O)[nH]1)CCCC3	49*	1	219	i	1	105	89*	75*	EDANS interf=6.5*
COC(=O)C1=C(C)N(C)C(=NCc2ccc3c(c2)OCO3)NC1c1cccc(F)c1 (stereo unspecified)	0	/	/	/	/	/	/	/
CN(C)/C=N/c1nc2nccc(-c3ccc(Cl)cc3)n2n1	18*	-1	223	i	-1	104	66*	69*
COc1cc2c(cc1OC)CN(CC(=O)NC(=O)NC(C)(C)C)CC2	5	0	i	i	3	101	/	/
Nc1nc(NC(=O)CCC(=O)O)nn1-c1ccccc1	0	-3	140	i	0	97	/	/
COc1cccc(C2c3[nH]c4ccccc4c3CCN2CCCn2cccn2)c1 (stereo unspecified)	5	-2	319	i	-1	99	/	/
